Published values collected from several papers.
Each line is one published result; the experiments were not run side by side.
Target: Calcium/calmodulin-dependent protein kinase type II subunit delta (CAMK2D, Homo sapiens, UniProt Q13557)

COc1cc(Cl)c(C(=O)N[C@@H](CN[C@H]2CC[C@@H](N)CC2)Cc2ccc(C#N)cc2)cc1-c1ccc(CN[C@H](C)c2ccc(C)cc2)o1 — remaining activity (enzyme activity, inhibitor; 1 µM): 100%
CN1CC(Oc2cnc(C#N)cc2-c2ccn3nc(NC(=O)C4CC4)cc3c2)C1 — inhibition (enzyme activity, inhibitor; 1 µM): -3%
COc1cccc(CNC(=O)c2nc3scc(COCc4ccc(C(=O)O)cc4)c3c(=O)[nH]2)c1 — remaining binding (cell-free assay, competition with immobilised ligand; 1 µM): 100%
C[S+]([O-])c1ccc(-c2nc(-c3ccncc3)c(-c3ccc(F)cc3)[nH]2)cc1 (stereo not drawn) — remaining signal (cell-free assay; 0.5 µM): 103%
c1ccc(CNc2nc(N3CCOc4ccccc43)nc3c2CCCC3)cc1 — inhibition (target engagement in cells, inhibitor, chemoproteomics; 20 mM): -17.7%
Cc1ccc(NC(=O)c2ccc(C)c(C(F)(F)F)c2)cc1C#Cc1nn(C2CCC(O)CC2)c2ncnc(N)c12 (stereo not drawn) — remaining signal (cell-free assay; 10 µM): 89%
CCCS(=O)(=O)Nc1ccc(F)c(C(=O)c2c[nH]c3ncc(-c4ccc(Cl)cc4)cc23)c1F — inhibition (enzyme activity, inhibitor; 1 µM): < 10%
CC(C)(C)c1nc(-c2cccc(NS(=O)(=O)c3c(F)cccc3F)c2F)c(-c2ccnc(N)n2)s1 — remaining activity (enzyme activity, inhibitor, radiometric; 1 µM): 97%
CC(C)(O)[C@H]1CC[C@H](Nc2ccc3ncc(-c4cccc(C(F)(F)F)c4)n3n2)CC1 — remaining activity (enzyme activity, inhibitor; 1 µM): 81.8%
Cc1ccc(C(=O)NCc2ccsc2)cc1C#Cc1cn(C(C)C)c2ncnc(N)c12 — activity vs control (enzyme activity, inhibitor; 1 µM): 102%
CCOC(=O)c1cc2cc(-c3cc(C(=O)NCc4ccc(C(=O)O)cc4)nn3C)ccc2[nH]1 — remaining binding (cell-free assay, competition with immobilised ligand; 0.1 µM): 91%
CNC(=O)c1cc(Oc2ccc(NC(=O)Nc3ccc(Cl)c(C(F)(F)F)c3)cc2)ccn1 — inhibition (enzyme activity, inhibitor; 0.3 µM): 56%
O=C1NC(=O)c2cc(Nc3ccc(F)cc3)c(Nc3ccc(F)cc3)cc21 — remaining signal (cell-free assay; 0.5 µM): 97.9%
Cc1sc(C(=O)NC2COC2)cc1-n1cc(NC(=O)Nc2c(F)cccc2Cl)cn1 — remaining activity (enzyme activity, inhibitor; 10 µM): 91.3%
COc1cccc2c(NCc3ccccc3)nc(-n3c(N)nc4ccccc43)nc12 — inhibition (target engagement in cells, inhibitor, chemoproteomics; 20 mM): -14.3%
CSc1cccnc1N1CCN(Cc2nc3ccccc3[nH]2)CC1 — remaining binding (cell-free assay, competition with immobilised ligand; 1 µM): 100%
Cc1ccc(Nc2nccc(N(C)c3ccc4c(C)n(C)nc4c3)n2)cc1S(N)(=O)=O — inhibition (enzyme activity, inhibitor; 0.3 µM): 63%
CNCc1ccccc1-c1csc([C@H](C)Nc2nc(C)nc3cc(OC)c(OC)cc23)c1 — remaining binding (cell-free assay, competition with immobilised ligand; 1 µM): 97%
CCN(CC)CCNC(=O)c1c(C)[nH]c(/C=C2\C(=O)Nc3ccc(F)cc32)c1C — inhibition (enzyme activity, inhibitor; 0.3 µM): 92%
NS(=O)(=O)c1cc(NC(=O)Cc2ccccc2)ccc1Oc1cccc(Cl)c1 — remaining binding (cell-free assay, competition with immobilised ligand; 1 µM): 97%
CCN1CCN(Cc2ccc(NC(=O)c3ccc(C)c(Oc4ccnc5[nH]ccc45)c3)cc2C(F)(F)F)CC1 — inhibition (target engagement in cells, inhibitor, chemoproteomics; Huh-7; 1 µM): -12%
O=C(NCc1ncc(C(F)(F)F)cc1Cl)c1ccc2c(c1)C1(CCS(=O)(=O)CC1)[C@H](C1CC1)N2S(=O)(=O)c1ccc(F)cc1 — remaining binding (cell-free assay, competition with immobilised ligand; 1 µM): 100%
COc1cc2ncnc(Nc3ccc(Oc4ccccc4)cc3C)c2cc1OC — inhibition (enzyme activity, inhibitor; 1 µM): 4%
Cc1c(NC(=O)c2cc(C(N)=O)nc3cc(F)ccc23)c(C(F)(F)F)nn1Cc1ccc(C#N)cc1 — remaining binding (cell-free assay, competition with immobilised ligand; 1 µM): 90%
CC(C)c1ccc(NC(=O)c2cccs2)c(-c2nc3ccccc3[nH]c2=O)c1 — activity vs control (enzyme activity, inhibitor; 1 µM): 102%
COc1ccc2c(c1)O[C@H](c1ccc(OC)c(OC)c1)C[C@@H]2NC(=O)C1(c2ccc3c(c2)OC(F)(F)O3)CC1 — remaining binding (cell-free assay, competition with immobilised ligand; 1 µM): 100%
C[C@@H]1CCN(C(=O)CC#N)C[C@@H]1N(C)c1ncnc2[nH]ccc12 — remaining signal (cell-free assay; 0.5 µM): 98.2%
